# Assay results from different studies.
# Lines come from different studies, so protocols differ.
# Target: Protein kinase C epsilon type (PRKCE, Homo sapiens, UniProt Q02156)
# One construct used (Q02156 1-737): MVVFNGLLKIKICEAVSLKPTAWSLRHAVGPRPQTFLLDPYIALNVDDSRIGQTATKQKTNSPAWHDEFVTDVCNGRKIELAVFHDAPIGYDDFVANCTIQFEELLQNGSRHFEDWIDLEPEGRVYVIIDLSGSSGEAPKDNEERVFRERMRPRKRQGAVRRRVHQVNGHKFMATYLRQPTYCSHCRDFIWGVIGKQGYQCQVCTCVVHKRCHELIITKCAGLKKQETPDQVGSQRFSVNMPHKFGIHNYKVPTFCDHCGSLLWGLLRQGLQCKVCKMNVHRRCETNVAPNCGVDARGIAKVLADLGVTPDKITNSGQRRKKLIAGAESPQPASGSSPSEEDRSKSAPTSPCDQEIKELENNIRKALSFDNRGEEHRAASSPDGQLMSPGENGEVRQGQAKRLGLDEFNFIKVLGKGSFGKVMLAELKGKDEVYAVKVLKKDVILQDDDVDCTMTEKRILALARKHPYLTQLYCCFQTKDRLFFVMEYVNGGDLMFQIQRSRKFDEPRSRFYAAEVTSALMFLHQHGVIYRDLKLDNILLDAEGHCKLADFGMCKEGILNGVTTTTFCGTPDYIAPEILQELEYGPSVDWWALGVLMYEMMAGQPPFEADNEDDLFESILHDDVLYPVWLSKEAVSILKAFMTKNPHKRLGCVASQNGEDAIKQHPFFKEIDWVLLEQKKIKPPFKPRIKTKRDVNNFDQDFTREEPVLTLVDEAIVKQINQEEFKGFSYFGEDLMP
SMILES,effect on,action,technique,concentration,measurement,value
COc1cc(Nc2ncc(F)c(Nc3ccc4c(n3)NC(=O)C(C)(C)O4)n2)cc(OC)c1OC,binding,,,10 µM,inhibition,73%
Cn1cncc1[C@](O)(COc1ccc(C#N)cc1-c1ccc(OC(F)(F)F)cc1)c1ccc(C#N)cc1,cell-free assay,,competition with immobilised ligand,1 µM,remaining binding,79%
Cn1cc(-c2cc(F)cc(N3CCn4c(cc5c4CCCC5)C3=O)c2CO)cc(Nc2ccc(N3CCN(C4COC4)CC3)cn2)c1=O,enzyme activity,inhibitor,,0.1 µM,inhibition,-4%
O=c1[nH]c2ccccc2n1C1CCN(Cc2ccc(-c3[nH]c4cc5ncnc5cc4nc3-c3ccccc3)cc2)CC1,cell-free assay,,,0.5 µM,remaining signal,109%
COc1ncccc1-c1cnn2ccc(N3CCN(C(=O)OC(C)C)CC3)nc12,binding,,competition with immobilised ligand,1 µM,remaining binding,76%
CC(C)(C)c1cc(C=C(C#N)C#N)cc(Br)c1O,enzyme activity,inhibitor,,0.5 µM,remaining activity,108%
Cn1cc(-c2cccc(N3CCc4c(sc5c4CC(C)(C)C5)C3=O)c2CO)cc(Nc2ccncn2)c1=O,enzyme activity,inhibitor,,1 µM,inhibition,1%
C#Cc1n[nH]c2c(-c3cn([C@@H](C)c4ccccn4)c(=O)[nH]c3=O)cc(F)cc12,enzyme activity,inhibitor,,0.1 µM,inhibition,4.1%
